Assay results gathered from unrelated publications.
pIC50: −log10 of the molar value.
Cell line: A549
Effect on: cell growth or viability

Structure (SMILES) | test | setting | pIC50
O=C(C=Cc1ccccc1)Nc1cc(-c2ccnc(N3CCC(O)CC3)c2)ccn1 | MTT | 72 h | 7.07
C=C(F)C(=O)N1CCN(c2nc(OC[C@@H]3CCCN3C)nc3c2CCN(c2cccc4cccc(Cl)c24)C3)C[C@@H]1CC#N | ATP luminescence | 3D culture | < 6.00
C#Cc1cccc(Nc2ncnc3cc(OCCOC)c(OCCOC)cc23)c1 | MTT | 72 h | 4.59
Cc1nc(N(C)c2ccc3c(c2)/C(=C/c2ccccc2Cl)C(=O)N3C)c2ccccc2n1 | MTT | – | 5.11
Cc1ncc(CN2CCc3ccccc3C2)c2cc(C(=O)c3ccc4c(c3)OCCO4)oc12 | MTT | 72 h | 4.55
COc1cc2ncnc(N(C)c3ccc4c(c3)/C(=C/c3cccc(Cl)c3)C(=O)N4C)c2cc1OC | MTT | – | 5.23
Cc1ncc(CN2CCN(Cc3ccccn3)CC2)c2cc(C(=O)c3ccc4c(c3)OCCO4)oc12 | MTT | 72 h | 4.24
C[C@H]1Oc2cc(cnc2N)-c2c(nn(C)c2C#N)CN(C)C(=O)c2ccc(F)cc21 | – | – | < 5.08
Cc1nc(N(Cc2ccccc2)c2ccc3c(c2)/C(=C/c2ccccc2)C(=O)N3Cc2ccccc2)c2ccccc2n1 (mixture of isomers) | MTT | – | 6.19
[NH2][Pt]([NH2])([Cl])[Cl] | MTT | – | 5.02
Cc1nc(Nc2ccc3c(c2)C(C)(C)C(=O)N3)c2ccccc2n1 | MTT | – | 5.49
O=C(O)c1ccc2c(c1)nc(Nc1cccc(Cl)c1)c1ccncc12 | resazurin | 48 h | 4.94
COc1cccc2c1C(=O)c1c(O)c3c(c(O)c1C2=O)C[C@@](O)(C(=O)CO)C[C@@H]3O[C@H]1C[C@H](N)[C@H](O)[C@H](C)O1 | MTT | 72 h | 5.57
